Results published in ChEMBL document CHEMBL1165897, “Design, synthesis, characterization, and antibacterial activity of {5-chloro-2-[(3-substitutedphenyl-1,2,4-oxadiazol-5-yl)-methoxy]-phenyl}-(phenyl)-methanones” (2010).
Values after ≈ are worked out from the molar mass of the structure shown.

Columns and labels:
Staphylococcus aureus [1] = test: Antibacterial activity against Staphylococcus aureus NCIM 2079; ATCC 6538P after 24 hrs by microtitration method; type: functional; conditions: ATCC6538P
Outline: (§1)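 Microtitration assay using the same isolates as the cup plate test; MIC taken as the lowest concentration of test sample or antibiotic giving no visible growth.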

Escherichia coli [2] = test: Antibacterial activity against Escherichia coli NCIM 2065; ATCC 8739 after 24 hrs by microtitration method; type: functional; conditions: ATCC 8739, 24 h; outline: as §1
Escherichia coli [3] = test: Antibacterial activity against Escherichia coli NCIM 2065; ATCC 8739 at […] after 24 hrs by agar cup plate method; type: functional; conditions: ATCC 8739, 24 h, read-out: IZ
Outline: (§2)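 Agar cup plate diffusion: test compounds at 100 µg/mL in 20% water in DMSO placed in bores cut in agar plates seeded with each organism, alongside standard drugs; incubated 37 °C for 24 h, then zone of inhibition around the bore measured. Values are the average of three experiments.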

Bacillus subtilis [4] = test: Antibacterial activity against Bacillus subtilis NCIM 2063; ATCC 6633 at […] after 24 hrs by agar cup plate method; type: functional, NCIM 2063; ATCC6633; conditions: ATCC6633, 24 h, read-out: IZ; outline: as §2
Klebsiella pneumoniae = test: Antibacterial activity against Klebsiella pneumoniae NCIM 2957; ATCC 11298 after 24 hrs by microtitration method; type: functional; conditions: ATCC 11298, 24 h; outline: as §1
Bacillus subtilis [5] = test: Antibacterial activity against Bacillus subtilis NCIM 2063; ATCC 6633 after 24 hrs by microtitration method; type: functional, NCIM 2063; ATCC6633; conditions: ATCC6633, 24 h; outline: as §1
Staphylococcus aureus [6] = test: Antibacterial activity against Staphylococcus aureus NCIM 2079; ATCC 6538P at […] after 24 hrs by agar cup plate method; type: functional, NCIM 2079; ATCC6538P; set-up: dose or concentration left out as unconfirmed; conditions: ATCC6538P, read-out: IZ

Structure (SMILES)	MIC (Staphylococcus aureus [1]) [µg/mL]	MIC (Escherichia coli [2]) [µg/mL]	zone of inhibition at 100000 µg/mL (Escherichia coli [3]) [mm]	zone of inhibition at 100000 µg/mL (Bacillus subtilis [4]) [mm]	MIC (Klebsiella pneumoniae) [µg/mL]	MIC (Bacillus subtilis [5]) [µg/mL]	zone of inhibition (Staphylococcus aureus [6]) [mm]
COc1cc(-c2noc(COc3ccc(Cl)cc3C(=O)c3ccccc3)n2)ccc1F	30 (≈ 68.4 µM)	30.6 (≈ 69.7 µM)	17	19	30.8 (≈ 70.2 µM)	29.8 (≈ 67.9 µM)	18
CCOc1ccc(-c2noc(COc3ccc(Cl)cc3C(=O)c3ccccc3)n2)cc1	29.8 (≈ 68.5 µM)	59.4 (≈ 137 µM)	11	13	40 (≈ 92 µM)	42.2 (≈ 97 µM)	19
Cc1cc(-c2noc(COc3ccc(Cl)cc3C(=O)c3ccccc3)n2)ccc1F	40 (≈ 94.6 µM)	29.6 (≈ 70 µM)	20	17	30 (≈ 70.9 µM)	30.6 (≈ 72.4 µM)	15
Cc1cc(F)c(-c2noc(COc3ccc(Cl)cc3C(=O)c3ccccc3)n2)cc1F	22.4 (≈ 50.8 µM)	29.8 (≈ 67.6 µM)	19	27	30.6 (≈ 69.4 µM)	21.5 (≈ 48.8 µM)	25
O=C(c1ccccc1)c1cc(Cl)ccc1OCc1nc(-c2ccccc2)no1	68 (≈ 174 µM)	64.2 (≈ 164 µM)	10	14	62 (≈ 159 µM)	41 (≈ 105 µM)	9
O=C(c1ccccc1)c1cc(Cl)ccc1OCc1nc(-c2ccc(F)cc2)no1	40.6 (≈ 99.3 µM)	30.8 (≈ 75.3 µM)	16	15	42 (≈ 103 µM)	39.6 (≈ 96.9 µM)	14
O=C(c1ccccc1)c1cc(Cl)ccc1OCc1nc(-c2ccc(F)c(Cl)c2)no1	30.6 (≈ 69 µM)	30.8 (≈ 69.5 µM)	16	19	39.6 (≈ 89.3 µM)	29.8 (≈ 67.2 µM)	17
CC(C)c1ccc(-c2noc(COc3ccc(Cl)cc3C(=O)c3ccccc3)n2)cc1	39.6 (≈ 91.5 µM)	60.8 (≈ 140 µM)	11	14	62 (≈ 143 µM)	40.6 (≈ 93.8 µM)	15
O=C(c1ccccc1)c1cc(Cl)ccc1OCc1nc(-c2ccc(I)cc2)no1	41.6 (≈ 80.5 µM)	62.2 (≈ 120 µM)	10	16	46 (≈ 89 µM)	30.8 (≈ 59.6 µM)	13
CC1(C)S[C@@H]2[C@H](NC(=O)[C@H](N)c3ccccc3)C(=O)N2[C@H]1C(=O)O [AMPICILLIN]	3.36 (≈ 9.62 µM)	3.88 (≈ 11.1 µM)	30	32	4 (≈ 11.4 µM)	3.28 (≈ 9.39 µM)	31
